The values below come from PubChem BioAssay AID1665 (Sanford-Burnham Center for Chemical Genomics, 2009).

The campaign covered roughly 190,000 compounds. About 590 (0.31%) were called active. This is one part of a sample in which actives are shown more often than they occur.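 How the source made its calls: active means nuclear translocation activity above 50% at 5 µM, with a well cell count of 50 or more; inconclusive means wells under 50 cells across six images, flagged as toxic; inactive means the rest.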

This experiment can be described thus: modulators of beta-catenin nuclear translocation, primary screen, imaging, HeLa cells, immunofluorescence, high-content (AID 1665).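 On nuclear translocation activity: per-cell ratio of nuclear to cytoplasmic median beta-catenin stain intensity; plate controls were DMSO negative control for no effect and GSK-3 inhibitor IX positive control for full effect.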 To be noted: at 5 µM; cell count: measured here: cell count, cytotoxicity flag; nuclear translocation activity: stronger effect = higher value. In a few lines:
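Read-out: Nuclear/cytoplasmic beta-catenin signal ratio, % activation | Assay system: Human HeLa cell line | Times: 24 h compound exposure at 37°C, 5% CO2 | Signal: Fluorescence imaging of beta-catenin antibody stain plus DAPI | Dosing: 5 µM primary, 0.02–20 µM confirmation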
As for `Cc1noc(C)c1C(=O)OCC(=O)N1CCN(S(=O)(=O)c2ccc3ccccc3c2)CC1`, the cell count amounted to 1300 cells and the nuclear translocation activity was 0.1% (inactive).

As to `CCCCCCCCCCCCN1C(=O)CSC1c1cccnc1` (stereo unspecified), the cell count worked out at 1170 cells and the nuclear translocation activity is -0.9% (inactive).

In the case of `COc1cc2nc(Cl)nc(NCCO)c2cc1OC`, the cell count stood at 1310 cells and the nuclear translocation activity was 0.1% (inactive).

Take `CCOc1cc(/C=C(\C#N)c2nc(-c3cccs3)c(NC(C)=O)s2)ccc1O`: the cell count came to 77 cells and the nuclear translocation activity was 68.9% (active).

`COc1ccc(NC2=CC(=S)NC(C)(C)C2)cc1`: the cell count came to 1130 cells and the nuclear translocation activity was -1.8% (inactive).

Consider `COc1ccc(NC(=O)c2cn(-c3ccccc3)nc2SC)cc1`, for which the cell count is 1240 cells and the nuclear translocation activity was 0.1% (inactive).

As for `O=C(Cn1cnc2cc([N+](=O)[O-])ccc2c1=O)NC(=O)NCc1ccccc1`, the cell count stood at 1320 cells and the nuclear translocation activity is -2.1% (inactive).

In the case of `CCOc1cccc(-c2nnc3sc(COc4ccc(OC)cc4)nn23)c1`, the cell count was 1020 cells and the nuclear translocation activity is -0.9% (inactive).

For `N/C(=N\OC(=O)CCn1cccc(C(F)(F)F)c1=O)c1ccc(OC(F)(F)F)cc1`, the cell count is 1280 cells and the nuclear translocation activity is -1.4% (inactive).

As for `O=C(N/N=C/c1cccc2cccnc12)[C@H]1C[C@@H]1c1ccccc1`, the cell count came out at 1300 cells and the nuclear translocation activity was 2.9% (inactive).

Regarding `COC(=O)c1c(C)oc(C)c1S(=O)(=O)Nc1ccc(C(C)C)cc1`, the cell count was 1320 cells and the nuclear translocation activity was -1.4% (inactive).

For `Cc1onc(NC(=O)c2ccc([N+](=O)[O-])o2)c1Br`, the cell count stood at 1260 cells and the nuclear translocation activity is 5.1% (inactive).

Consider `CN(C)/C=C(/C(=O)c1ccc(Cl)c(Cl)c1)c1nnnn1-c1ccccc1`, for which the cell count was 1260 cells and the nuclear translocation activity was 0% (inactive).

Turning to `CCOC(=O)N/N=C1\CC(C)S(=O)(=O)c2ccc(Cl)cc21` (stereo unspecified), the cell count was found to be 1360 cells and the nuclear translocation activity is 0.2% (inactive).

For the molecule `COc1ccc(-n2nnnc2-c2nc3ccccc3s2)cc1`, the cell count was 953 cells and the nuclear translocation activity was 0.1% (inactive).

For `Cc1ccccc1N1CCN(CCCOc2ccc3c(C)cc(=O)oc3c2)CC1`, the cell count came out at 1030 cells and the nuclear translocation activity is 1.9% (inactive).

With `CCOc1ccccc1N1CN(Cc2ccccc2)CNC1=S`, the cell count was determined as 1340 cells and the nuclear translocation activity was -1.3% (inactive).

In the case of `Cn1c(SCC(=O)N2CCOCC2)nnc1-c1ccc2ncccc2c1`, the cell count came out at 1320 cells and the nuclear translocation activity was 0.1% (inactive).

As to `O=C(NCCN1CCN(Cc2ccccc2)CC1)c1cc2c(=O)[nH]c3ccccc3c2s1`, the cell count is 1180 cells and the nuclear translocation activity was -3.9% (inactive).

In the case of `Cc1c(C(=O)N/N=C/c2ccccc2)[nH]c2c([N+](=O)[O-])cccc12`, the cell count worked out at 474 cells and the nuclear translocation activity was 69.8% (active).

Turning to `O=C(NNC(=S)Nc1ccc(F)cc1)[C@H]1C[C@@H]1c1ccccc1`, the cell count worked out at 1360 cells and the nuclear translocation activity was -0.2% (inactive).

`Nc1nonc1-c1nc2ccccc2n1CCC(=O)O`: the cell count stood at 899 cells and the nuclear translocation activity is -2% (inactive).

Regarding `Cc1cc2c(cc1C)N(Cc1ccccc1)C1=NCCCN12`, the cell count amounted to 1210 cells and the nuclear translocation activity was -0.7% (inactive).

Consider `Brc1ccc(-c2nn[nH]n2)cc1`, for which the cell count came to 1320 cells and the nuclear translocation activity was 0.9% (inactive).

With `Cc1ccc(C(=O)NNC(=O)c2cccs2)cc1`, the cell count stood at 1120 cells and the nuclear translocation activity was -0.6% (inactive).

`COc1ccc(CNC(=O)C2CC(c3ccc(C(F)(F)F)cc3)=NO2)cc1` (stereo unspecified): the cell count is 1110 cells and the nuclear translocation activity is 2.2% (inactive).

Take `COC(OC)c1ccnc(SCc2ccccc2Cl)n1`: the cell count worked out at 1270 cells and the nuclear translocation activity is -2.6% (inactive).

Consider `CCOC(=O)c1ccc(-c2ccc(C(=O)Nc3cccnc3)o2)cc1`, for which the cell count was 659 cells and the nuclear translocation activity is 56.9% (active).

With `Cc1ccc(/C=N/NC(=O)CSc2ccccn2)o1`, the cell count stood at 1300 cells and the nuclear translocation activity is 0.7% (inactive).

For the molecule `COC(=O)c1cc(NC(=O)c2ccco2)ccc1N1CCOCC1`, the cell count was 1200 cells and the nuclear translocation activity was -0.7% (inactive).

In the case of `COc1ccc(CCNC(=O)C(=O)NCC2CCNCC2)cc1OC`, the cell count turned out to be 1380 cells and the nuclear translocation activity is -1.5% (inactive).

On to `O=C(NN1C(=O)C2CCCCC2C1=O)c1ccco1` (stereo unspecified), for which the cell count was 1260 cells and the nuclear translocation activity is 0.6% (inactive).

For `Cc1cccc(N=C2NC(=O)/C(=C/c3cn(C)c4ccccc34)S2)c1`, the cell count came to 1040 cells and the nuclear translocation activity is 0.7% (inactive).

As for `c1csc(-c2nnc(COc3ncnc4sccc34)o2)c1`, the cell count worked out at 1250 cells and the nuclear translocation activity was 2.6% (inactive).

For the molecule `COc1ccc(CNC(=O)C(Cc2ccccc2)n2cccc2)cc1` (stereo unspecified), the cell count came out at 1270 cells and the nuclear translocation activity was -0.6% (inactive).

As to `Cc1ccc(C)c2[nH]c(=O)c(CN(Cc3cccnc3)C(=S)NCc3ccco3)cc12`, the cell count came out at 1320 cells and the nuclear translocation activity is -1.9% (inactive).

With `CCc1ccccc1NC(=O)CSc1nnc(CCNC(=O)OC(C)(C)C)o1`, the cell count came to 1310 cells and the nuclear translocation activity was 1% (inactive).

Take `COC(=O)c1sc(SC)c(S(=O)(=O)C(C)C)c1N/N=C(\C#N)S(=O)(=O)c1ccccn1`: the cell count was 1240 cells and the nuclear translocation activity was -2.6% (inactive).

As to `COC(=O)c1sccc1NN1C(=O)c2ccccc2C1=O`, the cell count was found to be 1180 cells and the nuclear translocation activity was -1.9% (inactive).

Turning to `C[C@@H](NC(=O)OC(C)(C)C)c1nnc(S(=O)(=O)Cc2ccccc2)o1`, the cell count was 1360 cells and the nuclear translocation activity is -0.8% (inactive).

Regarding `CCC1=NN2C(=N)/C(=C/c3cc(C)n(-c4ccccc4)c3C)C(=O)N=C2S1`, the cell count was determined as 1350 cells and the nuclear translocation activity is -0.8% (inactive).

Regarding `COc1ccc(-c2nn(C)c(=O)c3ccccc23)cc1CNC(=O)C1CCCCC1`, the cell count stood at 1350 cells and the nuclear translocation activity was 0.1% (inactive).

Turning to `Cn1nccc1NC(=O)Nc1ccc(OC(F)(F)F)cc1`, the cell count was 1280 cells and the nuclear translocation activity is 0.7% (inactive).

In the case of `O=C(NNC(=S)NC1CC2CCC1C2)c1ccc(Cl)cc1` (stereo unspecified), the cell count worked out at 1150 cells and the nuclear translocation activity is -1.4% (inactive).

Take `CC(C)(C)NC(=O)/C(=C/c1cccnc1)NC(=O)c1ccco1`: the cell count stood at 1310 cells and the nuclear translocation activity is -0.7% (inactive).

As for `O=C(NCCc1c[nH]c2ccc(Cl)cc12)c1ccc([N+](=O)[O-])cc1`, the cell count was determined as 1380 cells and the nuclear translocation activity is 1.3% (inactive).

For the molecule `CC(=O)NC1=NN(C(C)=O)C(C)(c2ccc(Cl)s2)S1` (stereo unspecified), the cell count was 101 cells and the nuclear translocation activity was 68.6% (active).

As for `O=[N+]([O-])c1ccc(N=Cc2c(O)ccc3ccccc23)cc1`, the cell count is 1330 cells and the nuclear translocation activity was 0.8% (inactive).

Consider `Cc1ccc(S(=O)(=O)N2CCCC2CO)cc1` (stereo unspecified), for which the cell count turned out to be 831 cells and the nuclear translocation activity was -0.4% (inactive).

As for `CC(C)Cc1ccc(C(C)C(=N)N)cc1` (stereo unspecified), the cell count is 1310 cells and the nuclear translocation activity was 1.1% (inactive).

In the case of `COc1cccc(C2Nc3cccc4cccc(c34)N2)c1`, the cell count amounted to 1290 cells and the nuclear translocation activity was -0.1% (inactive).

For `Cc1cc(F)ccc1NC(=O)C(C)n1c2ccccc2c2nc(=O)cc(C)n21` (stereo unspecified), the cell count is 1290 cells and the nuclear translocation activity is -0.2% (inactive).

Take `COc1ccc(S(=O)(=O)N(CC(=O)N/N=C/c2ccccc2C(=O)O)c2ccccc2OC)cc1`: the cell count worked out at 1300 cells and the nuclear translocation activity is -0.3% (inactive).

For the molecule `Cc1nn(CC(=O)N/N=C/c2ccc(F)cc2)c(C)c1[N+](=O)[O-]`, the cell count is 1290 cells and the nuclear translocation activity was 0.3% (inactive).

For the molecule `O=C(O)C1CCN(C(=O)c2cc(F)cc3c2OCOC3)CC1`, the cell count came out at 1200 cells and the nuclear translocation activity is -2.6% (inactive).

Turning to `O=C(O)CC1(CC(=O)Nc2cccc(C(F)(F)F)c2)CCCC1`, the cell count came out at 1260 cells and the nuclear translocation activity was 0.5% (inactive).

On to `COc1ccc(C(=O)CN2C(=O)NC(C)(c3ccc(C)cc3)C2=O)cc1OC` (stereo unspecified), for which the cell count is 931 cells and the nuclear translocation activity is -3.5% (inactive).

Consider `CC(C)n1c(=S)[nH]c2cc(C(F)(F)F)ccc21`, for which the cell count came to 1090 cells and the nuclear translocation activity was -0.8% (inactive).
